Measured values published in ChEMBL document CHEMBL1124174, “Substituted benzamides. 1. Potential nondopaminergic antagonists of chemotherapy-induced nausea and emesis” (J Med Chem, 1988).
Values joined by “and” are separate entries in the source; they are usually repeats but may differ in a detail not shown here. Equal values may be shown once.

Assays:
[1] = target: D(2) dopamine receptor (Canis lupus familiaris) (UniProt Q9GJU1); assay: In vivo antagonism activity against dopamine D2 receptor was measured as emesis in dog when administered subcutaneously; assay type: functional, organism-based
[2] = target: D(2) dopamine receptor (Rattus norvegicus) (UniProt P61169); assay: In vivo antagonistic activity against dopamine D2 receptor was measured as catalepsy in rat when administered subcutaneously; assay type: functional, organism-based
In short: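 Male Long Evans rats (275 g) received graded sc doses in dilute aqueous HCl (pH 4.5-5.5). They were observed 180 min for catalepsy, scored when the animal stayed stationary ≥15 s on a four-cork template.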

[3] = target: D(2) dopamine receptor (Rattus norvegicus) (UniProt P61169); assay: In vivo antagonism activity against D2 receptor was measured as stereotypy in rat when administered subcutaneously; assay type: functional, organism-based
In short: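 Male Long Evans rats (275 g) were dosed sc in dilute aqueous HCl (pH 4.5-5.5) 30 min before apomorphine (1 mg/kg sc).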

[4] = target: D(2) dopamine receptor (Rattus norvegicus, UniProt P61169); assay: In vitro antagonistic activity against Dopamine receptor D2 was evaluated for the inhibition of [3H]spiperone binding
In short: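 Rat striatal membranes were prepared by differential centrifugation in 50 mM Tris pH 7.4 at 4 °C. Membrane protein (10 mg) was incubated 15 min at 37 °C with 0.1 nM [3H]spiperone and varying competitor concentrations. Buffer: 50 mM Tris HCl pH 7.5, 0.1% ascorbic acid, pargyline, 120 mM NaCl, 5 mM KCl, 2 mM CaCl2, 1 mM MgCl2. (+)-Butaclamol defined nonspecific binding. Bound ligand was collected by filtration and scintillation counted. IC50 by log-logit regression.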

[5] = tested on: Mustela putorius furo; assay: In vivo antagonism of cisplatin-induced emesis in ferret measured as emetic episodes, twice the dose of 3 mg/kg and in 3 ferrets; assay type: functional
In short: (§1)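 Nonfasted castrated male Fitch ferrets (1–1.5 kg) had jugular catheters implanted ≥48 h earlier under anesthesia. Compounds or saline were given iv twice, 5 min before and 90 min after cisplatin (12 mg/kg iv; 12 mg/mL in warm 0.9% saline). Emesis was observed up to 4 h; events within 1 min counted as one episode. Results were given as mean emetic episodes and % protection versus a pooled historical/concurrent control. t test versus saline.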

[6] = tested on: Mustela putorius furo; assay: In vivo antagonism of cisplatin-induced emesis in ferret measured as percentage protection for twice the dose of 3 mg/kg and in 3 ferrets; assay type: functional; in short: as §1
[7] = tested on: Canis familiaris; assay: In vivo antagonism of cisplatin-induced emesis in dog measured as emetic episodes, twice the dose of 1 mg/kg in 2 dogs; assay type: functional, Canis lupus familiaris
In short: (§2)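 Nonfasted mature male or female beagles were dosed sc twice, 30 min before and 120 min after cisplatin (3 mg/kg iv; 3 mg/mL in warm 0.9% saline, used immediately). Emesis was observed up to 5 h; events within 2 min counted as one episode. Results were given as mean emetic episodes and % protection versus a dynamic control (historical and concurrent saline means pooled). t test versus saline.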

[8] = tested on: Canis familiaris; assay: In vivo antagonism of cisplatin-induced emesis in dog measured as percentage protection for twice the dose of 1 mg/kg in 2 dogs; assay type: functional, Canis lupus familiaris; in short: as §2
[9] = tested on: Mustela putorius furo; assay: In vivo antagonism of cisplatin-induced emesis in ferret measured as emetic episodes, twice the dose of 1 mg/kg and in 3 ferrets; assay type: functional; in short: as §1
[10] = tested on: Mustela putorius furo; assay: In vivo antagonism of cisplatin-induced emesis in ferret measured as percentage protection for twice the dose of 1 mg/kg and in 3 ferrets; assay type: functional; in short: as §1

Chain of D(2) dopamine receptor (P61169 whole entry): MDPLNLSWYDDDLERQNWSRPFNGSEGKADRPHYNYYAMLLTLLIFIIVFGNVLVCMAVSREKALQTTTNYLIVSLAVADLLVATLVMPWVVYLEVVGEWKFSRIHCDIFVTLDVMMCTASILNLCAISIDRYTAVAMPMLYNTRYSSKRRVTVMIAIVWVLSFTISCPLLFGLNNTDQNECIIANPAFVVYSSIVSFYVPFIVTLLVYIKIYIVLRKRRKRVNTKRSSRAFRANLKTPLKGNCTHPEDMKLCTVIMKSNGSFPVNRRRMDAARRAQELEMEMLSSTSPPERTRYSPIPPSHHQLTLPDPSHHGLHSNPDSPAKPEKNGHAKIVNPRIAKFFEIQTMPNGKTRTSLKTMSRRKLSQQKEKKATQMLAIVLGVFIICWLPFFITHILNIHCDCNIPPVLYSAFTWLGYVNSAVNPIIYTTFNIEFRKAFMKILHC
Chain of D(2) dopamine receptor (Rattus norvegicus) (P61169 whole entry): as above
Chain of D(2) dopamine receptor (Canis lupus familiaris) (Q9GJU1 whole entry): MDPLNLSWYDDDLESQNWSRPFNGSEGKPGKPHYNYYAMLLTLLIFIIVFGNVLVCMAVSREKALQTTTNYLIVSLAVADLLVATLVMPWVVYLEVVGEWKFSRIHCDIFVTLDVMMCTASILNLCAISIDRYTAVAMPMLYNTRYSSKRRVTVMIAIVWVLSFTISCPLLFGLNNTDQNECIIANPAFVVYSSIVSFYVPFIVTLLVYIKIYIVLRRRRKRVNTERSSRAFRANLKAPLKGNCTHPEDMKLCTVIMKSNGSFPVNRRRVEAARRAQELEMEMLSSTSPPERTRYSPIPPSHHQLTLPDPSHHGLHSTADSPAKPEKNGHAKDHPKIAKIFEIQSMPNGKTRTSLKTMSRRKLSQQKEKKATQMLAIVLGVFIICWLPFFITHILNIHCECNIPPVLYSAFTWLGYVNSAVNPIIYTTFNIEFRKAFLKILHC

Row | SMILES | ED50 [1] [mg/kg] | ED50 [2] [mg/kg] | ED50 [3] [mg/kg] | IC50 [4] [nM] | Emetic episodes [5] | Protection [6] [%] | Emetic episodes [7] | Protection [8] [%] | Emetic episodes [9] | Protection [9] [%] | Emetic episodes ([5]; 3 mg/kg) | Protection [10] [%]
1 | CCN(CC)CCNC(=O)c1cc(Cl)c(N)cc1OC(C)C(C)O (stereo in doubt; 8g) | > 3 | > 40 | > 40 | – | – | – | – | – | – | – | – | –
2 | CCN(CC)CCNC(=O)c1cc(Cl)c(N)cc1OCC1CO1 (stereo not drawn) | > 3 | > 40 | > 40 | > 1000 | 4.7 | 44 | – | – | – | – | – | –
3 | C/C=C/COc1cc(N)c(Cl)cc1C(=O)NCCN(CC)CC | > 3 | > 40 | > 40 | > 1000 | 0.7 | 90 | 2.5 | 80 | – | – | – | –
4 | CCN(CC)CCNC(=O)c1cc(Cl)c(N)cc1OC1CCCC[C@@H]1O (stereo partly drawn) | > 3 | > 40 | > 40 | > 1000 | 3 | 60 | 4 | 66 | – | – | – | –
5 | C=CCC(Oc1cc(N)c(Cl)cc1C(=O)NCCN(CC)CC)C(C)=O (stereo not drawn) | > 3 | > 40 | > 40 | > 1000 | 2.3 | 68 | 6 | 52 | 1.7 | 76 | – | –
6 | CCN(CC)CCNC(=O)c1cc(Cl)c(N)cc1OCCOC | > 3 | > 40 | > 40 | > 1000 | – | – | 1.5 | 88 | – | – | 1.7 and 5 | –
7 | CCN(CC)CCNC(=O)c1cc(Cl)c(N)cc1OCCC1(C)OCCO1 | > 3 | > 40 | > 40 | > 1000 | 1.3 | 80 | – | – | – | – | – | –
8 | CCN(CC)CCNC(=O)c1cc(Cl)c(N)cc1OCC1=NCCN1 | > 3 | > 40 | > 40 | > 1000 | 1 | 86 | 1.5 | 88 | – | – | – | –
9 | CCN(CC)CCNC(=O)c1cc(Cl)c(N)cc1OCC(=O)OC | > 3 | > 40 | > 40 | > 1000 | 5 | 30 | – | – | – | – | – | –
10 | CCN(CC)CCNC(=O)c1cc(Cl)c(N)cc1OCC1OCCO1 | > 3 | > 40 | > 40 | > 1000 | 2.3 | 67 | – | – | 4 | 43 | – | –
11 | CCN(CC)CCNC(=O)c1cc(Cl)c(N)cc1OCC(O)Cc1ccccc1 (stereo not drawn) | > 3 | > 40 | > 40 | > 1000 | – | – | – | – | 3.3 | – | – | 54
12 | CCN(CC)CCN(C)C(=O)c1cc(Cl)c(N)cc1OC | > 3 | > 40 | > 40 | > 1000 | 8.7 | 0 | – | – | – | – | – | –
13 | CCN1CCCNC(=O)c2cc(Cl)c(N)cc2OCCOCC1 | > 3 | > 40 | – | > 1000 | 11.7 | 0 | – | – | – | – | – | –
14 | CCN(CC)CCNC(=O)c1cc(Cl)c(N)cc1OC(C)C(C)O (stereo in doubt; 8g,h) | – | > 40 | > 40 | – | – | – | – | – | – | – | – | –
15 | CCN(CC)CCNC(=O)c1cc(Cl)c(N)cc1OCC1(C)CO1 (stereo not drawn) | > 3 | > 40 | > 40 | > 1000 | 3.3 | 53 | – | – | – | – | – | –
16 | CCN(CC)CCNC(=O)c1cc(Cl)c(N)cc1OCC1CCCO1 (stereo not drawn) | > 3 | > 40 | > 40 | > 1000 | 3.3 | 54 | – | – | – | – | – | –
17 | CCN(CC)CCNC(=O)c1cc(Cl)c(N)cc1OC/C(C)=N/O | > 3 | > 40 | > 40 | > 1000 | 0 | 100 | 2.5 | 79 | – | – | – | –
18 | CCN(CC)CCNC(=O)c1cc(Cl)c(N)cc1OC(C)/C(C)=N/O (stereo not drawn) | > 3 | > 40 | > 40 | > 1000 | – | – | – | – | 4.3 | – | – | 44
19 | CCN(CC)CCNC(=O)c1cc(Cl)c(N)cc1OC[C@@H](C)O (stereo in doubt; 8f) | > 3 | > 40 | > 40 | – | – | – | – | – | – | – | – | –
